{
  "source": "paper PMC3306481",
  "about": "(Clinical Cancer Research, 2012)",
  "key": {"[1]": {"tested_on": "γH2AX", "assay": "γH2AX levels in circulating tumor cells", "assay_type": "in vivo, human", "details": "day 2 of cycle 1; of nine patients with detectable CTCs; with cyclophosphamide", "summary_of_the_method": "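During cycle 1, patients took the oral test compound once daily (20–60 mg) with daily oral alkylator (50 or 100 mg). Circulating tumour cells were scored for γH2AX positivity by a validated immunofluorescence assay run to standard operating procedures and compared with each patient's baseline.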"}, "[2]": {"tested_on": "PARP", "details": "24 hours after a single 50 mg dose; phase 0 trial; cited from earlier work"}, "[3]": {"tested_on": "refractory solid tumors and lymphoid malignancies", "assay": "Phase I trial: tumor response by RECIST 1.0", "assay_type": "in vivo, human"}, "[4]": {"details": "studies conducted with veliparib; cited from earlier work"}, "[5]": {"tested_on": "poly(ADP-ribose) (PAR), a product of PARP", "assay": "PAR levels in tumor biopsies", "assay_type": "in vivo, human", "details": "all five patients with paired pre- and post-dose biopsies, after 7 or 21 days of treatment; with cyclophosphamide"}, "[6]": {"assay": "Veliparib plasma pharmacokinetics", "assay_type": "in vivo, human", "summary_of_the_method": "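The oral test compound was dosed once daily at 20–60 mg with oral alkylator 50 or 100 mg daily. Plasma was sampled pre-dose and 0.5, 1, 1.5, 2, 3, 4, 6, 8 and 24 h post-dose on cycle 1 day 1 and on the last dosing day (7, 14 or 21). Blood was spun at 1,000 × g and plasma held at -70°C. Levels were read by LC-MS validated to FDA guidelines. Days were compared by two-tailed paired exact Wilcoxon test, with P < 0.05 taken as significant.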"}, "[7]": {"details": "for Maximum tolerated dose (MTD): 21-day cycles (DL 7)"}, "[8]": {"details": "high-dose veliparib, preclinical model; cited from earlier work"}},
  "note": "Read-outs that look alike come from different tables or passages of the source.",
  "data": [
    {"smiles": "C[C@]1(c2nc3c(C(N)=O)cccc3[nH]2)CCCN1", "note": "[veliparib, Veliparib]", "values": [
      {"measurement": "Patients with an increased percentage of γH2AX-positive CTCs", "setting": "[1]", "result": "Seven"},
      {"measurement": "Inhibition of PARP activity in tumor biopsies", "setting": "[2]", "result": "greater than 48%"},
      {"measurement": "Total No. of cycles", "setting": "[3]; partial response, patient 15, breast cancer, dose level 5, with cyclophosphamide", "result": 4, "unit": "cycles"},
      {"measurement": "Patients with prolonged stable disease among patients with known BRCA mutations", "setting": "[3]; thirteen patients with known BRCA mutations, with cyclophosphamide", "result": "three"},
      {"measurement": "Patients with partial response", "setting": "[3]; veliparib with metronomic cyclophosphamide, 35 patients enrolled, RECIST 1.0", "result": "Seven"},
      {"measurement": "Cardiac toxicity related to study drug", "setting": "[4]", "result": "no indication of cardiac toxicity"},
      {"measurement": "Decrease in PAR levels in tumor biopsies", "setting": "[5]", "result": "greater than 80%"},
      {"measurement": "Changes in PK parameters between baseline and day 7, 14, or 21", "setting": "[6]; co-administered metronomic cyclophosphamide", "result": "No statistically significant changes"},
      {"measurement": "half-life", "setting": "[6]; human, plasma, oral", "result": "5 ± 1.5", "unit": "h"},
      {"measurement": "PK behavior of veliparib at DL 5 compared with other DLs", "setting": "[6]; three patients on DL 5 (100 mg cyclophosphamide)", "result": "not different"},
      {"measurement": "Tolerability of the study regimen", "setting": "[7]; in vivo", "result": "well tolerated"},
      {"measurement": "Maximum tolerated dose (MTD)", "setting": "[7]; veliparib daily with cyclophosphamide 50 mg daily", "result": 60, "unit": "mg"},
      {"measurement": "Seizures", "setting": "[8]", "result": "caused seizures"}
    ]},
    {"smiles": "O=P1(N(CCCl)CCCl)NCCCO1", "note": "(centres unmarked) [cyclophosphamide]", "values": [
      {"measurement": "Maximum tolerated dose (MTD)", "setting": "[7]; cyclophosphamide daily with veliparib 60 mg daily", "result": 50, "unit": "mg"}
    ]}
  ]
}
